We go through 5 compounds from ChEMBL document CHEMBL2311535, “Development of second-generation indole-based dynamin GTPase inhibitors” (J Med Chem, 2013).

pIC50: −log10 of the molar value.

One data set deals with HeLa. Put plainly: Cytotoxicity against human HeLa cells at 30 uM after 8 hrs by trypan blue exclusion assay. It counts as cell-based. The gist of the method:
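HeLa cells were treated with compound or vehicle (0.5% DMSO) for 8 h. Floating and adherent cells were pooled. Viability and membrane integrity were scored by Trypan Blue exclusion on an automated viability analyzer. Cytotoxicity (%) was normalized to drug/media background.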

A short description of data set [1]: Selectivity ratio of IC50 for sheep dyn1 receptor to IC50 for rat dyn2 receptor. The gist of the method: (§1)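 Normalized conditions: 50 nM sheep brain dynI or recombinant His6 full-length rat dynII (Sf21-expressed) was preincubated with 10 μg/mL PS for 15 min at RT. Reactions then ran in Tris/NaCl/Mg²⁺/Tween buffer pH 7.4 with leupeptin, AEBSF, 300 μM GTP and compound at 37 °C, 800 rpm: 10 min for dynI, 90 min for dynII. They were stopped with EDTA, and Pi was read by malachite green. Selectivity is the ratio of the two IC50s.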

A short description of data set [2]: Inhibition of sheep dyn1 after 30 mins by malachite green GTPase assay in presence of GTP. More on the design: species or system Ovis aries. The settings on record: for pIC50: read-out: IC50. The gist of the method: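 Compound (≤3% DMSO) was present for 30 min at 37 °C, shaking. The reaction was stopped with EDTA, Pi read by malachite green at 650 nm against a phosphate standard.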

Another data set concerns the target T1, Dynamin-2 (Rattus norvegicus, UniProt P39052).
T1 sequence (P39052 whole entry): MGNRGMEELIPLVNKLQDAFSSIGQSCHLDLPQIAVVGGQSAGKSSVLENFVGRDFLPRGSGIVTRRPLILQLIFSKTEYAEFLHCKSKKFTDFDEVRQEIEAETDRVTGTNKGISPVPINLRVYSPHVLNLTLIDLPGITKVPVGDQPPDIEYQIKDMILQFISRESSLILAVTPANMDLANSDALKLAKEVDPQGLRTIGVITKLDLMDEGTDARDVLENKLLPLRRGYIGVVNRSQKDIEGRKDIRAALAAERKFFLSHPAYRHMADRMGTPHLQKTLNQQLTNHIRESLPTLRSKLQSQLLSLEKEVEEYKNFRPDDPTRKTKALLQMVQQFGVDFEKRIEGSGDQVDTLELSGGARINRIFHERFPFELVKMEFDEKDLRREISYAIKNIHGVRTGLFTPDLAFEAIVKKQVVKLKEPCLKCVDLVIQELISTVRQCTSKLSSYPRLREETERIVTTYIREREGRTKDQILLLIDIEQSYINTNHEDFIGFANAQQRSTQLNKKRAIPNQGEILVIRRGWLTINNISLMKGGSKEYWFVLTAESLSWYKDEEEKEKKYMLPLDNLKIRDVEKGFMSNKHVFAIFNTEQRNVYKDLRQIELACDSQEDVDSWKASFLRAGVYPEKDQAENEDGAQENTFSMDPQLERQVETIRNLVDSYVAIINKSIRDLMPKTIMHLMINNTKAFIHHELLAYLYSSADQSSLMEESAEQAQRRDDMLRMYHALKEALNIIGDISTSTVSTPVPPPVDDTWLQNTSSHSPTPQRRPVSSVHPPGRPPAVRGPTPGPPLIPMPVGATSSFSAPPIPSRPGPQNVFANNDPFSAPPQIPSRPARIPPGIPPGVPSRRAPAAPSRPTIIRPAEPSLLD
Put plainly: Inhibition of rat full length His6-tagged dyn2 using phosphatidylserine as substrate after 90 mins by malachite green GTPase assay in presence of GTP. The gist of the method: as §1

The nature of data set [3]: Inhibition of sheep full length dyn1 using phosphatidylserine as substrate after 10 mins by malachite green GTPase assay in presence of GTP. Also on record: species or system Ovis aries. The gist of the method: as §1

Usually pIC50 stands for the IC50 on a negative log10 scale, so that one unit is a factor of ten. For the compound `CCCCCCCCNC(=O)/C(C#N)=C/c1cn(CCCN(C)C)c2ccccc12`, the Activity in the data set with HeLa was 80%. Moreover, the Ratio IC50 in data set [1] came to 2.3. Also, the pIC50 in data set [2] is 5.89; on Dynamin-2, 4.80; in data set [3], 5.16. `CCCCCCCCCCNCc1cn(CCCN(C)C)c2ccccc12`: the pIC50 on Dynamin-2 was 5.12.

With `CCCCCCCCNC(=O)/C(C#N)=C/c1cn(CC(O)CN2CCOCC2)c2ccccc12` (centres undefined), the pIC50 in data set [2] is 4.74. Turning to `CCCCCCCCNC(=O)/C(C#N)=C/c1cn(CC(=O)Nc2ccc3c(c2)OCO3)c2ccccc12`, the IC50 result in data set [2] is given as “Not Active”. As for `CCCCCCCCNCc1cn(CCCN(C)C)c2ccccc12`, the pIC50 in data set [2] is 5.64.
